Measurements from ChEMBL document CHEMBL3872208, “Synthesis and pharmacological characterization of novel N-(trans-4-(2-(4-(benzo[d]isothiazol-3-yl)piperazin-1-yl)ethyl)cyclohexyl)amides as potential multireceptor atypical antipsychotics” (Eur J Med Chem, 2016).
Calls of active or inactive are those of the source. The rule behind the calls is not given here.

Legend:
[1] = biological target: T1, Muscarinic acetylcholine receptor M1 (Homo sapiens, UniProt P11229); test: Displacement of [3H]pirenzepine from recombinant human M1 receptor expressed in CHO cell membranes at 1 uM after 60 mins by scintillation counting method relative to control; details: CHO cell membranes expressing recombinant human M1 receptor, probe [3H]pirenzepine
T1 sequence (P11229 whole entry): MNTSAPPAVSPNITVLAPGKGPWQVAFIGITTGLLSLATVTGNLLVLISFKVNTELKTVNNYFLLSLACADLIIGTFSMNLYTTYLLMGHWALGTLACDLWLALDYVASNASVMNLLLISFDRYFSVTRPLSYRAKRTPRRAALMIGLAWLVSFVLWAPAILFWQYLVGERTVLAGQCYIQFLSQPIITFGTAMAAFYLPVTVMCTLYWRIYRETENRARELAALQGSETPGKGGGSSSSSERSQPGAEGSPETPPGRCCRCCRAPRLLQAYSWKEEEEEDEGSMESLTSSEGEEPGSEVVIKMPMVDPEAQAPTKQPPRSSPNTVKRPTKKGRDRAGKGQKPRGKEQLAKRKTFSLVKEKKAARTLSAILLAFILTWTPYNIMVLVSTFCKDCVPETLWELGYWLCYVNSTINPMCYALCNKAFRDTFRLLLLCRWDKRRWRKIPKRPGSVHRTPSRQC
How it was run: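 Nonspecific binding defined with […]. Filtered on PEI-soaked GF/B and scintillation counted. Expressed as percent inhibition of control specific binding at a single test concentration.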

Rattus norvegicus [2] = test: Toxicity in Sprague-Dawley rat assessed as cataleptogenic effect by measuring time spent in cataleptic position at 1 to 10 mg/kg, po measured after 0.5 to 2 hrs; assay type: organism-based; details: in vivo
How it was run: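 Male SD rats (180–250 g, n = 7) dosed orally at 1.0, 3.0 or 10.0 mg/kg. Forepaws placed on a bar 0.9 cm in diameter, 11 cm high, at 30, 60 and 120 min after dosing. Time held is expressed as a percentage of the 60 s maximum (mean ± SEM).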

Rattus norvegicus [3] = test: Reversal of PCP-induced hyperlocomotion activity in ip dosed Sprague-Dawley rat pretreated for 10 mins followed by PCP challenge measured after […]; assay type: functional, organism-based
Rattus norvegicus [4] = test: Antipsychotic activity in Sprague-Dawley rat assessed as inhibition of conditioned avoidance behavior at 1.0 to 2.0 mg/kg, ip administered as single dose measured after 1 hr; assay type: functional, organism-based
How it was run: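 Male SD rats (150–180 g, 6 per group) trained in automated shuttle-boxes; only rats exceeding 80% avoidance were used. Single i.p. dose of 1.0 or 2.0 mg/kg given 1 h before a 20-trial session. Read-out is percentage of avoidance (mean ± SEM, n = 6), compared with the vehicle group.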

Rattus norvegicus [5] = test: Cognitive enhancement effect in Sprague-Dawley rat assessed as reversal of PCP-impaired performance by measuring increase in time spent exploring novel object in comparison to familiar object at 0.1 mg/kg, po administered 60 mins prior to test by novel object recognition assay
D(2) dopamine receptor = D(2) dopamine receptor (Homo sapiens, UniProt P14416); test: Displacement of [3H]spiperone from recombinant human D2L receptor expressed in CHO cell membranes after 60 mins by scintillation counting method
Sequence of D(2) dopamine receptor (P14416 whole entry): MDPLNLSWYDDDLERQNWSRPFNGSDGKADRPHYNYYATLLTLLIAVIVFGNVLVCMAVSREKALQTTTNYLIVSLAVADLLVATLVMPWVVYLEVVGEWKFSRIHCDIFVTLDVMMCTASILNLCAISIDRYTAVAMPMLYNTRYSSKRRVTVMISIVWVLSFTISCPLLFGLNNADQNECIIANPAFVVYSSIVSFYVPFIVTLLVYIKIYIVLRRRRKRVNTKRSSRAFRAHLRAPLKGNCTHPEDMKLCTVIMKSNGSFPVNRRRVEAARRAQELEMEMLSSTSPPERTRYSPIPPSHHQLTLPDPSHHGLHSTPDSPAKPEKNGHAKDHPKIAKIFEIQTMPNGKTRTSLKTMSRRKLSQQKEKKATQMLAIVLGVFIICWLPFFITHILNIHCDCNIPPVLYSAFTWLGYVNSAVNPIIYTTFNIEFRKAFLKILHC

[6] = biological target: T2, 5-hydroxytryptamine receptor 1A (Homo sapiens, UniProt P08908); test: Displacement of [3H]8-OH-DPAT from recombinant human 5-HT1A receptor expressed in HEK293 cell membranes after 60 mins by scintillation counting method
T2 sequence (P08908 whole entry): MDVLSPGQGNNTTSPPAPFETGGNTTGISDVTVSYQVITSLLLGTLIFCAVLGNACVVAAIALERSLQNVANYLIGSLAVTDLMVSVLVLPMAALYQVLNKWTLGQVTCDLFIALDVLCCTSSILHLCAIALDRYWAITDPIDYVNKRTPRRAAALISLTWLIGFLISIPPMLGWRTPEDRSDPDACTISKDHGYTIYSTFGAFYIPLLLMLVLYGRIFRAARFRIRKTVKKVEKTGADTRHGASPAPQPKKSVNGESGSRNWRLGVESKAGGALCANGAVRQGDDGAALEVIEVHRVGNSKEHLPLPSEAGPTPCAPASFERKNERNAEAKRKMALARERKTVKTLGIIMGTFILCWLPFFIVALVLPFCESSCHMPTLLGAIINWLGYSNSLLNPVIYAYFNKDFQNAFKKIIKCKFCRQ

CHO = test: Selectivity ratio of Ki for displacement of [3H]spiperone from recombinant human D2L receptor expressed in CHO cell membranes to Ki for displacement of [3H]methyl-spiperone from recombinant human D3 receptor expressed in CHO cell membranes
How it was run: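 D2L binding: CHO membranes (16 µg protein) with 0.3 nM [3H]methyl-spiperone in 50 mM Tris-HCl pH 7.4, 120 mM NaCl, 10 mM MgCl2, 1 mM EDTA, with butaclamol for nonspecific binding. D3 binding: membranes (8 µg) with 0.3 nM [3H]methyl-spiperone in the same Tris buffer with 5 mM KCl, 5 mM MgCl2, 5 mM EDTA, with (+)butaclamol for nonspecific binding. Both run 60 min at 22 °C, then GF/B filtration. Ki by Cheng–Prusoff; ratio is D2 Ki/D3 Ki.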

[7] = biological target: 5-hydroxytryptamine receptor 2A (Homo sapiens, UniProt P28223); test: Displacement of [3H]ketanserin from recombinant human 5-HT2A receptor expressed in HEK293 cell membranes after 60 mins by scintillation counting method
Sequence of 5-hydroxytryptamine receptor 2A (P28223 whole entry): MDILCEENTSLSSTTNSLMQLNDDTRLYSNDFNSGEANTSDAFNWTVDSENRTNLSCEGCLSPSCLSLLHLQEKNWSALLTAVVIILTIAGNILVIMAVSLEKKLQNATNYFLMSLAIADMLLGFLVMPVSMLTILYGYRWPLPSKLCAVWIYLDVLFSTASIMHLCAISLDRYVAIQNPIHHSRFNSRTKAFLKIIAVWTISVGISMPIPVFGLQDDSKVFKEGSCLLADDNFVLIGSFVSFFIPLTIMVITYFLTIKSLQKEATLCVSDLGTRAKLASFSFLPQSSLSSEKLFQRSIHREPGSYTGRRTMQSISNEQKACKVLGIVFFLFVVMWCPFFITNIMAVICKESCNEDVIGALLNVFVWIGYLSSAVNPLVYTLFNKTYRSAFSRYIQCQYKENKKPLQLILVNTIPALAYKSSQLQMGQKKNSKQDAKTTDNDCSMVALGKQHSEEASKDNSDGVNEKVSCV

[8] = Stability of compound; assay type: physicochemical
D(3) dopamine receptor = D(3) dopamine receptor (Homo sapiens, UniProt P35462); test: Displacement of [3H]methyl-spiperone from recombinant human D3 receptor expressed in CHO cell membranes after 60 mins by scintillation counting method
Sequence of D(3) dopamine receptor (P35462 whole entry): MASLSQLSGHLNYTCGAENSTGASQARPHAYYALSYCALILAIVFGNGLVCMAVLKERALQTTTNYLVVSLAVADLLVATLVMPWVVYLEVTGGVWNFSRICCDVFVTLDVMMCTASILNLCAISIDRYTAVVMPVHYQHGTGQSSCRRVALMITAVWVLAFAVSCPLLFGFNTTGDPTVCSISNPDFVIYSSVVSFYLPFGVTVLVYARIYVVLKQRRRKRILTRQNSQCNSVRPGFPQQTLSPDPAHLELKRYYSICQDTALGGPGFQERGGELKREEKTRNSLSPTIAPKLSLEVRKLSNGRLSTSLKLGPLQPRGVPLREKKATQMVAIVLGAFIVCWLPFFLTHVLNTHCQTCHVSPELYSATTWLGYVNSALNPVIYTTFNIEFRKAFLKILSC

Row | Structure (SMILES) | inhibition at 1 h, 1 µM [1] [%] | Activity (Rattus norvegicus [2]) | Activity (Rattus norvegicus [3]) | inhibition (Rattus norvegicus [4]) | Activity (Rattus norvegicus [5]) | Ki (D(2) dopamine receptor) [nM] | Ki [6] [nM] | Ratio Ki (CHO) | Ki [7] [nM] | Stability [8] | Ki (D(3) dopamine receptor) [nM]
1 | CN(C)C(=O)N[C@H]1CC[C@H](CCN2CCN(c3cccc(Cl)c3Cl)CC2)CC1 [CARIPRAZINE] | < 20 | Non-Toxic | Dose-dependent effect | Active | Active |  |  |  |  |  | 
2 | CCOC(=O)N[C@H]1CC[C@H](CCN2CCN(c3nsc4ccccc34)CC2)CC1 |  |  |  |  |  | 0.71 | 0.2 | 12.2 | 0.53 | Unstable | 0.058
